Laboratory results from ChEMBL document CHEMBL1139420, “Antibacterial profile against drug-resistant Staphylococcus epidermidis clinical strain and structure-activity relationship studies of 1H-pyrazolo[3,4-b]pyridine and thieno[2,3-b]pyridine derivatives” (Bioorg Med Chem, 2008).
In brackets after ≈: the same amount, converted by molar mass. Activity calls are given as the source filed them. The rule behind the calls is not given here.

What was measured:
Pseudomonas aeruginosa = assay: Antibacterial activity against drug-resistant Pseudomonas aeruginosa clinical isolate assessed as inhibition zone diameter after 24 hrs by antibacterial susceptibility test; format: functional, organism-based
Enterobacter cloacae = assay: Antibacterial activity against drug-resistant Enterobacter cloacae clinical isolate assessed as inhibition zone diameter after 24 hrs by antibacterial susceptibility test; format: functional, organism-based
[1] = tested on: Acinetobacter calcoaceticus; assay: Antibacterial activity against drug-resistant Acinetobacter calcoaceticus clinical isolate assessed as inhibition zone diameter after 24 hrs by antibacterial susceptibility test; format: functional, organism-based
Escherichia coli = assay: Antibacterial activity against drug-resistant Escherichia coli clinical isolate assessed as inhibition zone diameter after 24 hrs by antibacterial susceptibility test; format: functional, organism-based
[2] = Cytotoxicity against human PBMC assessed as cell viability at 700 uM after 3 to 5 days by XTT method; format: cell-based; details: PBMC (peripheral blood mononuclear cells), read-out: Activity
In short: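 Human PBMCs from healthy donors isolated by density gradient from buffy coats, kept in RPMI 1640 with 10% heat-inactivated FBS, penicillin, streptomycin, 2 mM glutamine, 10 mM Hepes; stimulated 2–3 days with 5 µg/mL PHA, then kept with 5 U/mL IL-2. Compound at 700 µM, 5% CO2, 37 °C; XTT added, OD 450 nm after 2 h; duplicate, at least three times.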

Proteus mirabilis = assay: Antibacterial activity against drug-resistant Proteus mirabilis clinical isolate assessed as inhibition zone diameter after 24 hrs by antibacterial susceptibility test; format: functional, organism-based
Enterococcus faecalis = assay: Antibacterial activity against drug-resistant Enterococcus faecalis clinical isolate assessed as inhibition zone diameter after 24 hrs by antibacterial susceptibility test; format: functional, organism-based
[3] = tested on: Staphylococcus epidermidis; assay: Antibacterial activity against drug-resistant Staphylococcus epidermidis clinical isolate assessed as inhibition zone diameter after 24 hrs by antibacterial susceptibility test; format: functional
Serratia marcescens = assay: Antibacterial activity against drug-resistant Serratia marcescens clinical isolate assessed as inhibition zone diameter after 24 hrs by antibacterial susceptibility test; format: functional, organism-based
Klebsiella pneumoniae = assay: Antibacterial activity against drug-resistant Klebsiella pneumoniae clinical isolate assessed as inhibition zone diameter after 24 hrs by antibacterial susceptibility test; format: functional, organism-based
[4] = tested on: Staphylococcus epidermidis; assay: Antibacterial activity against drug-resistant Staphylococcus epidermidis clinical isolate after 24 hrs by macro-dilution broth method; format: functional

Structure (SMILES)	Activity (Pseudomonas aeruginosa)	Activity (Enterobacter cloacae)	Activity [1]	Activity (Escherichia coli)	viability at 700 µM [2]	Activity (Proteus mirabilis)	Activity (Enterococcus faecalis)	inhibition zone (IZ) [3]	Activity (Serratia marcescens)	Activity (Klebsiella pneumoniae)	MIC [4]
O=C(O)c1cnc2c(cnn2-c2ccccc2)c1Nc1ccc([N+](=O)[O-])cc1	inactive	inactive	inactive	inactive	88%	inactive	inactive	0 mm	inactive	inactive	
O=C(O)c1cnc2sccc2c1Nc1ccc([N+](=O)[O-])cc1	inactive	inactive	inactive	inactive	100%	inactive	inactive	0 mm	inactive	inactive	
O=C(O)c1cnc2sccc2c1Nc1cccc(F)c1	inactive	inactive	inactive	inactive	100%	inactive	inactive	0 mm	inactive	inactive	
COc1cccc(Nc2c(C(=O)O)cnc3sccc23)c1	inactive	inactive	inactive	inactive	100%	inactive	inactive	0 mm	inactive	inactive	
O=C(O)c1cnc2sccc2c1Nc1cccc(Br)c1	inactive	inactive	inactive	inactive	100%	inactive	inactive	0 mm	inactive	inactive	
COc1ccc(Nc2c(C(=O)O)cnc3sccc23)cc1	inactive	inactive	inactive	inactive	100%	inactive	inactive	0 mm	inactive	inactive	
O=C(O)c1cnc2c(cnn2-c2ccccc2)c1Nc1ccc(Cl)cc1	inactive	inactive	inactive	inactive	100%	inactive	inactive	0 mm	inactive	inactive	
O=C(O)c1cnc2c(cnn2-c2ccccc2)c1Nc1cccc(Cl)c1	inactive	inactive	inactive	inactive	100%	inactive	inactive	17 mm	inactive	inactive	16 µg/mL (≈ 43.9 µM)
O=C(O)c1cnc2sccc2c1Nc1cccc(Cl)c1	inactive	inactive	inactive	inactive	100%	inactive	inactive	0 mm	inactive	inactive	
O=C(O)c1cnc2sccc2c1Nc1ccc(Br)cc1	inactive	inactive	inactive	inactive	100%	inactive	inactive	0 mm	inactive	inactive	
O=C(O)c1cnc2sccc2c1Nc1ccc(Cl)cc1	inactive	inactive	inactive	inactive	100%	inactive	inactive	0 mm	inactive	inactive	
COc1cccc(Nc2c(C(=O)O)cnc3c2cnn3-c2ccccc2)c1	inactive	inactive	inactive	inactive	100%	inactive	inactive	15 mm	inactive	inactive	16 µg/mL (≈ 44.4 µM)
Cc1cccc(Nc2c(C(=O)O)cnc3sccc23)c1	inactive	inactive	inactive	inactive	100%	inactive	inactive	0 mm	inactive	inactive	
O=C(O)c1cnc2c(cnn2-c2ccccc2)c1Nc1ccc(Br)cc1	inactive	inactive	inactive	inactive	92%	inactive	inactive	10 mm	inactive	inactive	
Cc1ccc(Nc2c(C(=O)O)cnc3sccc23)cc1	inactive	inactive	inactive	inactive	100%	inactive	inactive	0 mm	inactive	inactive	
O=C(O)c1cnc2c(cnn2-c2ccccc2)c1Nc1ccccc1	inactive	inactive	inactive	inactive	91%	inactive	inactive	0 mm	inactive	inactive	
O=C(O)c1cnc2sccc2c1Nc1ccccc1	inactive	inactive	inactive	inactive	100%	inactive	inactive	0 mm	inactive	inactive	
O=C(O)c1cnc2sccc2c1Nc1cccc([N+](=O)[O-])c1	inactive	inactive	inactive	inactive	100%	inactive	inactive	0 mm	inactive	inactive	
CN[C@H](CC(C)C)C(=O)N[C@H]1C(=O)N[C@@H](CC(N)=O)C(=O)N[C@H]2C(=O)N[C@H]3C(=O)N[C@H](C(=O)N[C@H](C(=O)O)c4cc(O)cc(O)c4-c4cc3ccc4O)[C@H](O)c3ccc(c(Cl)c3)Oc3cc2cc(c3O[C@@H]2O[C@H](CO)[C@@H](O)[C@H](O)[C@H]2O[C@H]2C[C@](C)(N)[C@H](O)[C@H](C)O2)Oc2ccc(cc2Cl)[C@H]1O [VANCOMYCIN]								15 mm			
COc1ccc(Nc2c(C(=O)O)cnc3c2cnn3-c2ccccc2)cc1	inactive	inactive	inactive	inactive	100%	inactive	inactive	0 mm	inactive	inactive	
O=C(O)c1cnc2c(cnn2-c2ccccc2)c1Nc1cccc([N+](=O)[O-])c1	inactive	inactive	inactive	inactive	100%	inactive	inactive	12 mm	inactive	inactive	
Cc1ccc(Nc2c(C(=O)O)cnc3c2cnn3-c2ccccc2)cc1	inactive	inactive	inactive	inactive	100%	inactive	inactive	0 mm	inactive	inactive	
O=C(O)c1cnc2sccc2c1Nc1ccc(F)cc1	inactive	inactive	inactive	inactive	100%	inactive	inactive	0 mm	inactive	inactive	
